This note sets out measurements from ChEMBL document CHEMBL2010776, “Synthesis and structure elucidation of novel fused 1,2,4-triazine derivatives as potent inhibitors targeting CYP1A1 activity” (Bioorg Med Chem, 2012).

Broadly, the inhibition is the share of the control response that was lost under treatment. The low end stands for a response near the control, the high end for a response far below the control. One may read the IC50 as the point on the concentration scale where inhibition reaches its midpoint. Higher therefore signals weaker potency. Broadly, the LD50 is the dose expected to kill half of the subjects tested.

The target in one data set is T1, CYP1A1 (Rattus norvegicus, UniProt P00185).
T1 sequence (P00185 whole entry): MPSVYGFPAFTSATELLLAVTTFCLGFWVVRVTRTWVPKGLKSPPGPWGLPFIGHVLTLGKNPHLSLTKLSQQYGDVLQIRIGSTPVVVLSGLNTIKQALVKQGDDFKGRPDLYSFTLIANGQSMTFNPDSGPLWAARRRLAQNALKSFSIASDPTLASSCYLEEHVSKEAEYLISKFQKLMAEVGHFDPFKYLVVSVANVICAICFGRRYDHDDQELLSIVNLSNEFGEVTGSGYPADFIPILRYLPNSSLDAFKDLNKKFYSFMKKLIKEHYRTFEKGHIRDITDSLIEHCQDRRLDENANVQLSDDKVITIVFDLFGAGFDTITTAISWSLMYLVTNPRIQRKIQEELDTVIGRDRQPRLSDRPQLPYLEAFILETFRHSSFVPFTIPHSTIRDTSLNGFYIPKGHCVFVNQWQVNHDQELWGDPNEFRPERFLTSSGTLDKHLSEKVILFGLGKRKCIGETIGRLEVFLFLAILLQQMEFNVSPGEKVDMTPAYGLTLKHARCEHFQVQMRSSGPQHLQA
The data set can be described thus: Inhibition of CYP1A1 activity in rat liver microsomes using benzo[alpha]pyrene as substrate at 100 nmol after 10 mins by fluorescence analysis. The arrangement: species or system Microsome. As to conditions: probe benzo[alpha]pyrene. The method, boiled down:
(§1)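 AHH assay, 1 mL mix: 50 mM Tris–HCl pH 7.4, […], 100 nmol test compound, 0.1 mL microsomal protein (10 mg/mL) from PAH-induced rat liver (105,000 g pellet, resuspended in 0.1 M K phosphate pH 7.4). Started with 100 nmol benzo[a]pyrene, 37 °C 10 min, acetone stop; 3-OH-BaP hexane-extracted, fluorescence ex 396/em 522 nm; percent change in activity.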
A general note: Liver microsomes are a subcellular fraction often used to study metabolism.

In another data set the target is T2, Cytochrome P450 1A1 (Rattus norvegicus, UniProt P00185).
T2 sequence (P00185 whole entry): T1 sequence (P00185 whole entry)
The data set can be described thus: Inhibition of CYP1A1 activity in rat liver microsomes using benzo[alpha]pyrene as substrate after 10 mins by fluorescence analysis. Further details: species or system Microsome. The gist of the method: as §1

For data set [1], the system named is Mus musculus. Put plainly: Acute toxicity in mouse assessed as tolerability up to 350 mg/kg, po. The class given is organism-based. The arrangement: dose 350 mg/kg, route oral. The following applies: in vivo.
Data set [2] deals with Mus musculus. The data set can be described thus: Acute toxicity in mouse assessed as tolerability up to 150 mg/kg, ip. The arrangement: dose 150 mg/kg, route intraperitoneal. As to conditions: in vivo. It counts as organism-based. The method, boiled down:
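Mice in groups of six; compound suspended in corn oil and given intraperitoneally at 1, 5, 10, 50 or 150 mg/kg; vehicle-only control group. Body weight recorded before dosing and on days 7 and 14 (termination).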

The nature of data set [3]: Toxicity in po dosed mouse. The class given is organism-based. As to conditions: in vivo.

Take `COc1ccc(CC2=NN3C(=NN(C(C)=O)C34C(=O)N(C(C)=O)c3ccccc34)N(N(C(C)=O)C(C)=O)C2=O)cc1` (stereo unspecified): on CYP1A1, the inhibition at 10 min is 81.5%. Moreover, on Cytochrome P450 1A1, the IC50 is 61.4 nM. Also, the Activity entry in the data set with Mus musculus [1] and in the data set on Mus musculus [2] was “Non-toxic” throughout. This molecule also gave an LD50 in data set [3] of more than 350 mg/kg.
Consider `Nn1c(N/N=C2\C(=O)Nc3ccccc32)nnc(Cc2ccccc2)c1=O`, for which the inhibition at 10 min against CYP1A1 stood at 92.2%. The molecule further returned an IC50 at Cytochrome P450 1A1 of 5.42 nM. Further, the Activity entry in the data set with Mus musculus [1] and in the data set with Mus musculus [2] was “Non-toxic” each time. Besides, the LD50 in data set [3] is more than 350 mg/kg.
Turning to `COc1ccc(CC2=NN3C(=NN(C(C)=O)C3(C)c3ccccc3)N(NC(C)=O)C2=O)cc1` (stereo unspecified), the inhibition at 10 min at CYP1A1 was 59.8%. This molecule returned an IC50 against Cytochrome P450 1A1 of 8.36 nM.
Taken in the same sequence, the figures for `CC(=O)NN1C(=O)C(Cc2ccccc2)=NN2C1=NN(C(C)=O)C2(C)c1ccc(C)cc1` (stereo unspecified) were 75.6% and 6.62 nM.
Taken in the same sequence, the figures for `COc1ccc(CC2=NN3C(=NN(C(C)=O)C3c3ccccc3)N(N(C(C)=O)C(C)=O)C2=O)cc1` (stereo unspecified) were 57.6% and 86.7 nM.
In the same order, the values of `COc1ccc(C2N(C(C)=O)N=C3N2N=C(Cc2ccccc2)C(=O)N3N(C(C)=O)C(C)=O)cc1` (stereo unspecified) are 51.5% and 9.71 nM.
For the molecule `COc1ccc(CC2=NN3C(=NN(C(C)=O)C3(C)c3ccc(C)cc3)N(N(C(C)=O)C(C)=O)C2=O)cc1` (stereo unspecified), at CYP1A1, the inhibition at 10 min worked out at 48.2%. Moreover, the IC50 against Cytochrome P450 1A1 was 10.4 nM.
`COc1ccc(Cc2nnc(N/N=C3\C(=O)Nc4ccccc43)n(N)c2=O)cc1`: the inhibition at 10 min against CYP1A1 came out at 90.5%. The same molecule had an IC50 at Cytochrome P450 1A1 of 5.53 nM. In addition, the Activity entry in the data set on Mus musculus [1] and in the data set with Mus musculus [2] was “Non-toxic” in each case. The molecule also yielded a median lethal dose (LD50) in data set [3] of more than 350 mg/kg.
Regarding `CC(=O)N1N=C2N(N=C(Cc3ccccc3)C(=O)N2N(C(C)=O)C(C)=O)C1c1ccccc1` (stereo unspecified), the inhibition at 10 min against CYP1A1 amounted to 20.6%. On Cytochrome P450 1A1, this molecule yielded an IC50 of 24.2 nM.
Taken in the same sequence, the figures for `CC(=O)N1C(=O)C2(c3ccccc31)N(C(C)=O)N=C1N(N(C(C)=O)C(C)=O)C(=O)C(Cc3ccccc3)=NN12` (stereo unspecified) were 64.6% and 7.74 nM.
Molecule `CC(=O)NN1C(=O)C(Cc2ccccc2)=NN2C1=NN(C(C)=O)C2(C)c1ccc(Cl)cc1` (racemic) came in with an inhibition at 10 min against CYP1A1 of 87.9%. This molecule displayed an IC50 on Cytochrome P450 1A1 of 5.69 nM. In addition, the Activity result with Mus musculus [1] and in the data set with Mus musculus [2] was “Non-toxic” each time. Moreover, the LD50 in data set [3] is more than 350 mg/kg.
For the molecule `CC(=O)NN1C(=O)C(Cc2ccccc2)=NN2C1=NN(C(C)=O)C2(C)c1ccccc1` (stereo unspecified), on CYP1A1, the inhibition at 10 min came to 37.9%. This molecule yielded an IC50 on Cytochrome P450 1A1 of 13.2 nM.
